Broadly, the IC50 is the concentration that inhibits the measured activity by half. A lower IC50 goes with inhibition by little substance.

For one experiment, the system named is K562. The experiment is described as follows: Cytotoxicity against human K562 cells after 5 days by MTT assay. It counts as cell-based. As to conditions: K562, 120 h. In short, it runs like this:
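K562 human chronic myelogenous leukaemia cells were cultured at 37 °C with drug for 5 days, and growth was read by MTT assay. IC50 was taken as the concentration giving 50% inhibition of cell growth.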

Another experiment has as its target Tubulin. The experiment in a line: Inhibition of tubulin. The class given is protein-complex assay, Homo sapiens.

The molecule `COc1ccc(/C=C(\F)C(=O)c2cc(OC)c(OC)c(OC)c2)cc1F` had an IC50 in the experiment on K562 of 0.77 µM.

Turning to `COc1ccc(/C=C(\F)C(=O)c2cc(OC)c(OC)c(OC)c2)cc1O`, the figures for the IC50 at Tubulin and in the experiment with K562 were 0.6 µM and 0.0137 µM, respectively.

As to `COc1ccc(/C=C(\F)C(=O)c2cc(OC)c(OC)c(OC)c2)cc1`, the values for the IC50 against Tubulin and with K562 were 4.6 µM and 0.39 µM, respectively.

`COc1ccc(/C=C(\F)C(=O)c2cc(OC)c(OC)c(OC)c2)c(F)c1` returned an IC50 in the experiment on K562 of 1.19 µM.

Consider `COc1cc(C(=O)/C(C#N)=C/c2ccc(OC)c(OC)c2OC)cc(OC)c1OC`, for which, in the experiment on K562, the 50% inhibitory concentration (IC50) was > 10 µM.

With `COc1cc(C(=O)/C(C#N)=C/c2ccc(C(F)(F)F)cc2)cc(OC)c1OC`, in the experiment with K562, the IC50 was > 10 µM.

Take `COc1ccc(/C=C(\C#N)C(=O)c2cc(OC)c(OC)c(OC)c2)cc1Br`: the IC50 in the experiment on K562 was > 10 µM.

`COc1ccc(/C=C(\C#N)C(=O)c2cc(OC)c(OC)c(OC)c2)cc1F`: the IC50 in the experiment on K562 is > 10 µM.

For the molecule `CCOC(=O)/C(=C/c1ccc(OC)c(O[Si](C)(C)C(C)(C)C)c1)C(=O)c1cc(OC)c(OC)c(OC)c1`, in the experiment on K562, the IC50 amounted to 4.29 µM.

`CCOC(=O)/C(=C/c1ccc(OC)c(OC)c1)C(=O)c1cc(OC)c(OC)c(OC)c1`: the IC50 in the experiment on K562 is > 10 µM.

`COc1ccc(/C=C(\F)C(=O)c2cc(OC)c(OC)c(OC)c2)cc1Br` gave an IC50 in the experiment with K562 of 6 µM.

For the molecule `COc1ccc(/C=C(\F)C(=O)c2cc(OC)c(OC)c(OC)c2)cc1OC`, the IC50 in the experiment with K562 turned out to be 1.21 µM.

As for `COc1cc(C(=O)/C(F)=C/c2ccc(OC)c(OC)c2OC)cc(OC)c1OC`, 10 µM corresponded to half-maximal inhibition in the experiment with K562 (IC50).

In the case of `CCOC(=O)/C(=C/c1ccc(OC)c(OC)c1OC)C(=O)c1cc(OC)c(OC)c(OC)c1`, in the experiment on K562, the IC50 was > 10 µM.

`COc1cc(C(=O)/C(F)=C/c2ccc3c(c2)OCO3)cc(OC)c1OC`: the IC50 in the experiment on K562 is 0.8 µM.

On to `COc1ccc(/C=C(\C#N)C(=O)c2cc(OC)c(OC)c(OC)c2)cc1O[Si](C)(C)C(C)(C)C`, for which, in the experiment with K562, the IC50 was > 10 µM.

Take `COc1ccc(/C=C(\C#N)C(=O)c2cc(OC)c(OC)c(OC)c2)c(F)c1`: in the experiment with K562, the IC50 was > 10 µM.

In the experiment on K562, `COc1ccc(/C=C(\C#N)C(=O)c2cc(OC)c(OC)c(OC)c2)cc1O` showed an IC50 of 4.2 µM.

With `COc1ccc(/C=C(\C#N)C(=O)c2cc(OC)c(OC)c(OC)c2)cc1`, in the experiment on K562, the IC50 was > 10 µM.

Turning to `COc1cc(C(=O)/C(C#N)=C/c2ccc3c(c2)OCO3)cc(OC)c1OC`, in the experiment with K562, the IC50 is > 10 µM.

In the case of `CCOC(=O)/C(=C/c1ccc(OC)cc1)C(=O)c1cc(OC)c(OC)c(OC)c1`, the IC50 in the experiment on K562 is > 10 µM.

Consider `CCOC(=O)/C(=C\c1ccc(OC)c(O)c1)C(=O)c1cc(OC)c(OC)c(OC)c1`, for which the IC50 in the experiment on K562 is 0.87 µM.

As to `COc1ccc(/C=C(\C#N)C(=O)c2cc(OC)c(OC)c(OC)c2)cc1OC`, the IC50 in the experiment with K562 is > 10 µM.

`COc1ccc(/C=C(\C)C(=O)c2cc(OC)c(OC)c(OC)c2)cc1O`: the IC50 on Tubulin is 1.8 µM.

Regarding `COc1ccc(/C=C/C(=O)c2cc(OC)c(OC)c(OC)c2)cc1O`, the IC50 at Tubulin came out at 10 µM.

These data come from ChEMBL document CHEMBL1139714, “Effects of alpha-substitutions on structure and biological activity of anticancer chalcones” (Bioorg Med Chem Lett, 2006).
